≈ marks a conversion by molar mass, not a printed value. Calls of active or inactive are those of the source. The rule behind the calls is not given here.
Experiments:
[1] = tested on: Bacillus subtilis; experiment: Antibacterial activity against Bacillus subtilis by microdilution assay; format: functional
How it was run: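 Broth microdilution against B. subtilis, samples serially twofold diluted from a 1024 µg/mL start, two replicates per concentration. MIC recorded. Cefotaxim served as positive control. Afterwards, bacteria treated at the MIC were replated on drug-free HNB agar to tell bacteriostatic from bactericidal action.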

[2] = tested on: Pseudomonas fluorescens; experiment: Antibacterial activity against Pseudomonas fluorescens at 1024 ug/ml; format: functional, organism-based
How it was run: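 Broth microdilution against P. fluorescens, samples serially twofold diluted from a top concentration of 1024 µg/mL, two replicates per concentration. Cefotaxim served as positive control.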

[3] = tested on: Caenorhabditis elegans; experiment: Nematicidal activity against Caenorhabditis elegans at 100 ug/ml; format: functional, organism-based
How it was run: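 Caenorhabditis elegans exposed to compound at 50 and 100 µg/mL (n = 60, two replicates per concentration). Scored by increase in worm number and worm movement, graded on a + scale. Pyrantel embonate at 50 µg/mL served as positive control.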

[4] = Toxicity against Oreochromis mossambicus assessed as mortality at 75 ug/ml; format: organism-based; conditions: in vivo, read-out: Activity
How it was run: (§1)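 Tilapia (Oreochromis mossambicus) exposed to the compound in water at 50 or 75 µg/mL. Read-out is percent fish mortality.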

[5] = Toxicity against Oreochromis mossambicus assessed as mortality at 50 ug/ml; format: organism-based; conditions: in vivo, read-out: Activity; how it was run: as §1
[6] = tested on: Biomphalaria glabrata; experiment: Molluscicidal activity against Biomphalaria glabrata; format: functional
[7] = tested on: 5637; experiment: Cytotoxicity against human 5637 cells; format: functional; conditions: read-out: LC50 (the source's name)

| SMILES | MIC [1] [µg/mL] | Activity [2] | also measured |
| --- | --- | --- | --- |
| [H][C@@]12COC(=O)c3cc(O)c(O)c(O)c3Oc3c(O)cc4c(=O)oc5c(O)c(O)c(c6c(=O)oc3c4c56)-c3c(cc(O)c(O)c3O)C(=O)O[C@@]1([H])[C@H](O)[C@@H](O)C(O)O2 (stereo partly drawn) | 8 (≈ 10.2 µM) | – | – |
| O=C(O[C@H]1C(O)O[C@@H]2COC(=O)c3cc(O)c(O)c(O)c3-c3c(O)c(O)c4oc(=O)c5c(c(O)c(O)c6oc(=O)c3c4c65)-c3c(cc(O)c(O)c3O)C(=O)O[C@H]2[C@@H]1O)c1cc(O)c(O)c(O)c1 (stereo partly drawn) | 8 (≈ 8.56 µM) | inactive | – |
| O=C1O[C@@H]2[C@@H](OC(=O)c3cc(O)c(O)c(O)c3-c3c1cc(O)c(O)c3O)[C@H](O)O[C@@H]1COC(=O)c3cc(O)c(O)c(O)c3-c3c(O)c(O)c4oc(=O)c5c(c(O)c(O)c6oc(=O)c3c4c65)-c3c(cc(O)c(O)c3O)C(=O)O[C@@H]21 [PUNICALAGIN] | 32 (≈ 29.5 µM) | inactive | – |
| [H][C@@]12OC(=O)c3cc(O)c(O)c(O)c3-c3c(O)c(O)c4oc(=O)c5cc(O)c(c6oc(=O)c3c4c65)Oc3c(cc(O)c(O)c3O)C(=O)OC[C@@]1([H])OC(O)[C@]1([H])OC(=O)c3cc(O)c(O)c(O)c3-c3c(cc(O)c(O)c3O)C(=O)O[C@@]21[H] (stereo partly drawn) [ISOTERCHEBULIN] | 8 (≈ 7.38 µM) | inactive | Activity [3]: Active; mortality at 75 ug/ml [4]: 10%; mortality at 50 ug/ml [5]: 10%; LC100 [6]: 60 µg/mL |
| O=C1O[C@H]([C@@H]2OC(=O)c3cc(O)c(O)c(O)c3-c3c(O)c(O)c4oc(=O)c5c(c(O)c(O)c6oc(=O)c3c4c65)-c3c(cc(O)c(O)c3O)C(=O)OC[C@H]2O)[C@@H]2OC(=O)c3c(c(O)c(O)c(O)c3[C@H]2O)-c2c1cc(O)c(O)c2O [PUNICACORTEIN C] | 16 (≈ 14.8 µM) | inactive | CC50 [7]: 41.4 µM |
| O=C1O[C@H]2[C@H](O)[C@@H](CO)OC(O)[C@@H]2OC(=O)c2cc(O)c(O)c(O)c2-c2c1cc(O)c(O)c2O (stereo partly drawn) | – | inactive | CC50 [7]: 84.7 µM; Activity [1]: inactive |
| O=C1OC[C@H]2OC(O)[C@H](O)[C@@H](O)[C@@H]2OC(=O)c2cc(O)c(O)c(O)c2-c2c(O)c(O)c3oc(=O)c4cc(O)c(c5oc(=O)c2c3c54)Oc2c1cc(O)c(O)c2O (stereo partly drawn) | – | inactive | – |
| O=C(OC[C@H]1OC(O)[C@H](O)[C@@H](O)[C@@H]1OC(=O)c1cc(O)c(O)c(O)c1-c1c(O)c(O)c2oc(=O)c3cc(O)c(O)c4oc(=O)c1c2c43)c1cc(O)c(O)c(O)c1 (stereo partly drawn) [TERFLAVIN B] | 64 (≈ 81.6 µM) | inactive | – |
| O=C(OC[C@H]1OC(O)[C@@H]2OC(=O)c3cc(O)c(O)c(O)c3-c3c(cc(O)c(O)c3O)C(=O)O[C@H]2[C@@H]1OC(=O)c1cc(O)c(O)c(O)c1-c1c(O)c(O)c2oc(=O)c3cc(O)c(O)c4oc(=O)c1c2c43)c1cc(O)c(O)c(O)c1 (stereo partly drawn) [TERFLAVIN A] | 64 (≈ 58.9 µM) | inactive | – |
| CO/N=C(\C(=O)N[C@@H]1C(=O)N2C(C(=O)O)=C(COC(C)=O)CS[C@H]12)c1csc(N)n1 [CEFOTAXIME] | 2 (≈ 4.39 µM) | – | – |

Reference: ChEMBL document CHEMBL1150564, “Isoterchebulin and 4,6-O-isoterchebuloyl-D-glucose, novel hydrolyzable tannins from Terminalia macroptera” (J Nat Prod, 2001)
